Source: publication PMC1301599 (Nucleic Acids Research, 2005)

What was measured:
Assay type in all cases: cell-based
[1] = system: constitutive CMV promoter-directed Renilla luciferase in HeLa Tet-Off/Tat/luc-f/luc-R cells; assay: Control Renilla luciferase expression in HeLa cell reporter assay; settings: chloroquine alone treatment; data not shown
Method in brief: (§1)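 HeLa Tet-Off/Tat/luc-f/luc-R cells (HIV-1 LTR-firefly, CMV-Renilla), 10 × 10^3/well, grown 24 h at 37°C. They were exposed 6 h in Opti-MEM with 100 µM chloroquine, with or without test compound diluted from 2.5 µM in that medium. Cells were PBS-washed, then grown 18 h in DMEM/10% FBS. Lysate firefly and Renilla luminescence was read sequentially, normalised to parallel-plate viability absorbance, and expressed as % of cells without test compound. Two replicates, three experiments.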

[2] = system: HIV-1 Tat-dependent trans-activation (TAR RNA; HIV-1 LTR firefly luciferase) in HeLa Tet-Off/Tat/luc-f/luc-R cells; assay: Inhibition of Tat-dependent trans-activation in HeLa cell reporter assay; settings: for reduction of firefly luciferase activity, 6 h delivery with chloroquine: 6 h incubation in presence of 100 µM chloroquine, then 18 h growth, 0.312-2.5 µM
Method in brief: as §1

[3] = system: HeLa Tet-Off/Tat/luc-f/luc-R cells; assay: Toxicity assay; settings: 100 µM chloroquine; data not shown
Method in brief: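 This ran on a duplicate plate of HeLa Tet-Off/Tat/luc-f/luc-R cells (10 × 10^3/well, 24 h at 37°C). The plate got 6 h with 100 µM chloroquine in Opti-MEM, then a PBS wash and 18 h in DMEM/10% FBS. Live cells were quantified colorimetrically with the CellTiter 96 AQueous One reagent, absorbance at 490 nm. Two replicates in each of three experiments.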

Compound | level of Renilla luciferase, chloroquine alone [1] | level of firefly luciferase activity, chloroquine alone ([2]; 100 µM chloroquine, no CPP–PNA) | HeLa cell viability, chloroquine alone [3] | reduction of firefly luciferase activity, 6 h delivery with chloroquine [2]
CCN(CC)CCCC(C)Nc1ccnc2cc(Cl)ccc12 (centres unmarked) [chloroquine] | reduction | not significantly affected | No effect | 
CTCCGCAGCTCAGATC (disulfide) [mismatched conjugate 13] |  |  |  | no inhibitory activity
ATCGCTCGCACCATGC (disulfide) [scrambled conjugate 13] |  |  |  | no inhibitory activity
